# Results published in paper PMC9447421 (FASEB BioAdvances, 2022).
# Where a name gives a salt, the structure may show the parent alone.
# Legend:
# [1] = test system: hT2R1; conditions: human T2R1; cited from earlier work
# [2] = test system: hT2R4; conditions: human T2R4; cited from earlier work
# [3] = test system: canonical Gβγ‐PLC signaling pathway activated by T2Rs (T2R1); format: cell-based, Astyanax mexicanus; conditions: T2R1 cells; blocker 10 μM, 30 min pretreatment; brine shrimp 5 mg/ml
# Method in brief: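 HEK293T cells stably expressing FLAG-tagged fish T2R1, selected in hygromycin (200 μg/ml). Brine shrimp (300 mg ground food per 10 ml) and blockers prepared in assay buffer (1X HBSS, 20 mM HEPES). Cells loaded with Fluo-4 NW, 35 min at 37°C then 35 min at room temperature. Compounds added robotically on a FlexStation 3. Signal baseline-subtracted against parental HEK293T cells and reported as ΔRFU.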
# [4] = target: T1, A. mexicanus T2R4 (Astyanax mexicanus, UniProt A0A3B1ICP8); test: Calcium mobilization assay, HEK293T cells stably expressing T2R4; format: cell-based
# T1 sequence (A0A3B1ICP8 2-338): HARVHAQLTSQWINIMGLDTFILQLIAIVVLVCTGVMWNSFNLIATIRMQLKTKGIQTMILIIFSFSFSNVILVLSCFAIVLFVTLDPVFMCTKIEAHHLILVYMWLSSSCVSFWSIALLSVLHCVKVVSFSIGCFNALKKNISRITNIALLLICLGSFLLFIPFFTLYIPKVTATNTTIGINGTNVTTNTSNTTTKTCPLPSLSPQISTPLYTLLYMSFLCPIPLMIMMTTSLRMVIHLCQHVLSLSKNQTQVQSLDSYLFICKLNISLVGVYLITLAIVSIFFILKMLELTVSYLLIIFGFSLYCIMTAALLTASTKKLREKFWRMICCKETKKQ
# [5] = test system: hT2R4; conditions: human T2R4; cited from earlier work; remark: listed apart in the source
smiles,measurement,setting,value
"C=C[C@H]1C[N@@]2CC[C@H]1C[C@H]2[C@H](O)c1ccnc2ccc(OC)cc12 [quinine, quinine hydrochloride]",Activation of hT2R1,[1],does not activate
same,Effect on hT2R4 expression (pharmacological chaperone),[2],acts intracellularly to enhance hT2R4 expression
COc1ccc2c(c1)CC[C@@H]1[C@@H]2CC[C@]2(C)[C@@H](NCCCCCCN3C(=O)C=CC3=O)CC[C@@H]12 [U73122],Effect of pretreatment on brine shrimp-induced calcium mobilization,[3],significant decrease in calcium mobilization
"O=C1OC2(c3ccccc31)c1ccc(O)c(O)c1Oc1c2ccc(O)c1O [gallein, Gallein]",Effect of pretreatment on brine shrimp-induced calcium mobilization,[3],significant decrease in calcium mobilization
"COc1ccc2c(c1)[C@]13CCCC[C@@H]1[C@H](C2)N(C)CC3 [DXM, dextromethorphan]",EC50,[4],1430 µM
same,Activation of hT2R4,[5],does not activate
COc1ccc2c(c1)CC[C@@H]1[C@@H]2CC[C@]2(C)[C@@H](NCCCCCCN3C(=O)CCC3=O)CC[C@@H]12 [U73343],Effect of pretreatment on brine shrimp-induced calcium mobilization,[3],no significant differences
